Assay results from ChEMBL document CHEMBL3259653, “Potent and selective inhibitors of human reticulocyte 12/15-lipoxygenase as anti-stroke therapies” (J Med Chem, 2014).
The source made the active and inactive calls. The calls are words filed in the database; no cut-off is given here.

Experiments:
[1] = Metabolic stability in mouse plasma assessed as compound remaining measured at 2 hrs; format: ADME, cell-free; settings: read-out: Stability
Summary of the method: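 Compound was incubated in mouse plasma, and the percent remaining was measured at 2 h. Run at a contract lab.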

[2] = test system: Mus musculus; experiment: Neuroprotective activity in C57BL6J mouse distal middle cerebral artery occlusion model of permanent focal ischemia assessed as reduction in infarct size at 50 mg/kg, ip administered 2 hrs post ischemia induction measured after 24 hrs by TTC staining relative to vehicle-treated control; format: functional; parameters: scale not given: the % may be the effect or the level left; settings: route intraperitoneal
Summary of the method: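 FeCl3-induced distal MCA occlusion: 10% FeCl3-saturated filter paper on intact dura along MCA under 1.5% isoflurane in N2O/O2, body temperature held at 37 ± 0.3 °C, rCBF followed by laser doppler for 3 h. Compound or DMSO vehicle given IP after 2 h ischemia. Sacrifice at 24 h; TTC staining of 1 mm slices, indirect infarct volume; surgeon and assessor blinded.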

[3] = biological target: T1, Polyunsaturated fatty acid lipoxygenase ALOX15 (Mus musculus) (UniProt P39654); experiment: Inhibition of 12/15-lipoxygenase in mouse HT22 cells assessed as protection against glutamate-induced cell death after 24 hrs by LDH release assay; format: cell-based; settings: HT-22
T1 sequence (whole entry): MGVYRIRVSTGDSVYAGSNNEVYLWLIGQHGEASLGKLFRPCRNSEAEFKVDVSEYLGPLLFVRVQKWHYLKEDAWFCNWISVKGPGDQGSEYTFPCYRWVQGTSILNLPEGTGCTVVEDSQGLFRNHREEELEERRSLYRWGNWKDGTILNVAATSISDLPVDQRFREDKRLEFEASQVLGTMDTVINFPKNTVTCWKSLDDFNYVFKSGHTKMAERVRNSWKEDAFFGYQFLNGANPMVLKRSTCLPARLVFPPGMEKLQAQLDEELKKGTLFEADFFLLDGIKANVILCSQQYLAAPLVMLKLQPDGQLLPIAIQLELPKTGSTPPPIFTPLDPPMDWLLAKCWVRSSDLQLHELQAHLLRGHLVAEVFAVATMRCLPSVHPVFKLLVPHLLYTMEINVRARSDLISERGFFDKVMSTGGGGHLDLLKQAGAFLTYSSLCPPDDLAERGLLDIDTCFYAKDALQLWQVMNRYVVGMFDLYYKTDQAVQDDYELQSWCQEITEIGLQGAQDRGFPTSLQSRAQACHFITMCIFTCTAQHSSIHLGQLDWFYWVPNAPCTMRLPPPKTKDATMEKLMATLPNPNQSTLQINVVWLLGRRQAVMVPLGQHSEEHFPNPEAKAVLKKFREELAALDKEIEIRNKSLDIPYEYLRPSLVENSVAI
Summary of the method: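 HT22 mouse hippocampal cells were grown in DMEM with 10% FBS and penicillin/streptomycin, seeded at 1 × 10^4 cells/well and treated 18 h later at 50–70% confluence. Medium was exchanged for fresh medium with 5 mM glutamate plus compound or DMSO (≤0.1% final). Death was scored as percent LDH released to the medium versus the cell extract, background-subtracted.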

[4] = biological target: T1, Polyunsaturated fatty acid lipoxygenase ALOX15 (Mus musculus); experiment: Inhibition of 12/15-lipoxygenase in mouse HT22 cells assessed as reduction of 12-HETE production at 10 uM after 24 hrs by HPLC/MS analysis; format: cell-based; settings: HT-22
Summary of the method: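 HT22 cells were grown in 75 cm² flasks in phenol red-free DMEM with 5% FBS and treated at 50–70% confluence with 5 mM glutamate with or without compound. After 24 h the eicosanoid fraction of the medium was isolated on a C-18 cartridge. 12-HETE was quantified by HPLC/MS against a 12(S)-HETE standard curve.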

[5] = biological target: T2, Prostaglandin G/H synthase 1 (Ovis aries) (UniProt P05979); experiment: Inhibition of ovine COX-1 using arachidonic acid as substrate assessed as consumption of oxygen at 5 uM preincubated for 5 mins followed by substrate addition by oxygen electrode-based assay relative to control
T2 sequence (whole entry): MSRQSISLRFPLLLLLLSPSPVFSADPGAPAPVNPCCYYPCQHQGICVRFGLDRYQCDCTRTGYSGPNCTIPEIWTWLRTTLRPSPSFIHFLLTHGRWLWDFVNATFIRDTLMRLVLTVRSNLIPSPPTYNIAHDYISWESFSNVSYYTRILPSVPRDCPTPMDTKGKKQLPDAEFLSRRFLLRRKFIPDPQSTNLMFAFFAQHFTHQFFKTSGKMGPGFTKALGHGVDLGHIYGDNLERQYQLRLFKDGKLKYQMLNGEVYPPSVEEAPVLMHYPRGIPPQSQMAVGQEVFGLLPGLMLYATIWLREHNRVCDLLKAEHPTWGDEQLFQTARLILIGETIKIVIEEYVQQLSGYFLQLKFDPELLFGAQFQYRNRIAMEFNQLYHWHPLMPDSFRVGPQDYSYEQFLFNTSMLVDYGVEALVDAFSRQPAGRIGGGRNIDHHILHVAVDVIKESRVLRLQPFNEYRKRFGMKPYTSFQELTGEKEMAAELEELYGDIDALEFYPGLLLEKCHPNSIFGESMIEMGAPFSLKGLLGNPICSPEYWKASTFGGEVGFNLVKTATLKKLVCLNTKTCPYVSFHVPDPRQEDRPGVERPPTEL
Summary of the method: (§1)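 COX-1 or COX-2 (2–5 μg) in 0.1 M Tris-HCl pH 8.0 with 5 mM EDTA, 2 mM phenol and 1 μM hematin at 37 °C. Inhibitor was preincubated 5 min, then 100 μM arachidonic acid was added. Oxygen consumption was read on an oxygen electrode, and percent inhibition was calculated against a DMSO control, with indomethacin as positive control.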

[6] = biological target: T3, Prostaglandin G/H synthase 2 (Homo sapiens) (UniProt P35354); experiment: Inhibition of human COX-2 using arachidonic acid as substrate assessed as consumption of oxygen at 5 uM preincubated for 5 mins followed by substrate addition by oxygen electrode-based assay relative to control; summary of the method: as §1
T3 sequence (whole entry): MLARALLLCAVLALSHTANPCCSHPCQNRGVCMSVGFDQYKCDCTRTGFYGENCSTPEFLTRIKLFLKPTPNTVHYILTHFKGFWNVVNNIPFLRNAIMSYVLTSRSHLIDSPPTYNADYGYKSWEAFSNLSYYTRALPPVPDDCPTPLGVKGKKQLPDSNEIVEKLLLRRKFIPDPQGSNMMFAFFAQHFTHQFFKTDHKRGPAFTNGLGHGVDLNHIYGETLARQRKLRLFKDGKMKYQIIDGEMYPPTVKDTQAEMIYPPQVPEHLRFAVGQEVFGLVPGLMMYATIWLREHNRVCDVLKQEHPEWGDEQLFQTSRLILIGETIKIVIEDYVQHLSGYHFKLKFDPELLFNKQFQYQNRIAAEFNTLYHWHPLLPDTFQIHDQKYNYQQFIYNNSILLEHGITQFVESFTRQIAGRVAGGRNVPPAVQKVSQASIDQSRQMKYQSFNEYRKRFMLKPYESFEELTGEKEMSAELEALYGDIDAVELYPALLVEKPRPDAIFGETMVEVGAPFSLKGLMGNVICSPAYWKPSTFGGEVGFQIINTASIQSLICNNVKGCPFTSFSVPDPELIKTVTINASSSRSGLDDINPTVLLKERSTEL

[7] = test system: Liver microsome; experiment: Half life in rat liver microsomes in presence of NADPH; format: ADME
Summary of the method: (§2)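 Rat or mouse liver microsomes were incubated with NADPH, and half-life was taken from compound depletion. Run at a contract lab.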

[8] = test system: Liver; experiment: Half life in mouse liver microsomes in presence of NADPH; format: ADME; summary of the method: as §2
[9] = test system: Liver microsome; experiment: Metabolic stability in rat liver microsomes measured over 1 hr in absence of NADPH; format: ADME
Summary of the method: (§3)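 Liver microsomes (mouse or rat) were incubated without NADPH over a 1 h period, and compound degradation was followed. Run at a contract lab.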

[10] = test system: Liver; experiment: Metabolic stability in mouse liver microsomes measured over 1 hr in absence of NADPH; format: ADME; summary of the method: as §3
[11] = Stability of the compound in buffer at pH 2 measured over 48 hrs; format: physicochemical; settings: pH 2, 48 h
[12] = Stability of the compound in DPBS buffer at pH 7.4 measured over 48 hrs; format: physicochemical; settings: pH 7.4, 48 h
[13] = Stability of the compound in buffer at pH 9 measured over 48 hrs; format: physicochemical; settings: pH 9, 48 h
[14] = test system: Plasma; experiment: Half life in CD1 mouse plasma at 30 mg/kg, ip; format: ADME, organism-based; parameters: dose 30 mg/kg, route intraperitoneal; settings: in vivo
Summary of the method: (§4)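 Male CD1 mice, 6–8 weeks old, given a single 30 mg/kg IP dose formulated as a solution in 10% Solutol, 10% Cremophor EL and 20% PEG 400 in saline. Plasma and brain were sampled at eight time points over 24 h, in triplicate. Study run at a contract lab.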

[15] = test system: Brain; experiment: Half life in CD1 mouse brain at 30 mg/kg, ip; format: ADME, organism-based; parameters: dose 30 mg/kg, route intraperitoneal; settings: in vivo; summary of the method: as §4
[16] = test system: Plasma; experiment: Cmax in CD1 mouse plasma at 30 mg/kg, ip; format: ADME, organism-based; parameters: dose 30 mg/kg, route intraperitoneal; settings: in vivo; summary of the method: as §4
[17] = test system: Brain; experiment: Cmax in CD1 mouse brain at 30 mg/kg, ip; format: ADME, organism-based; parameters: dose 30 mg/kg, route intraperitoneal; settings: in vivo; summary of the method: as §4

## CNc1oc(-c2cccc3ccccc23)nc1C#N
[1]
  remaining at 2 h: 100%
[2]
  Activity: 30%
[3]
  inhibition: Dose-dependent effect
[4]
  inhibition: Active
[5]
  inhibition: < 10%
[6]
  inhibition: < 10%
[7]
  t1/2: 18 min
[8]
  t1/2: 5.5 min
[9]
  Stability: Stable
[10]
  Stability: Stable
[11]
  Stability: Stable
[12]
  Stability: Stable
[13]
  Stability: Stable
[14]
  t1/2: 66 min
[15]
  t1/2: 60 min
[16]
  Cmax: 13.8 µM
[17]
  Cmax: 28.8 µM
